In ChEMBL document CHEMBL2375329, “A diazen-1-ium-1,2-diolate analog of 7-azabenzobicyclo[2.2.1]heptane: synthesis, nitric oxide and nitroxyl release, in vitro hemodynamic, and anti-hypertensive studies” (Bioorg Med Chem Lett, 2013) one finds Activity, Ratio and half-life data, which are given here for five molecules.

In data set [1] the test system is Mus musculus. Description: Effect on cardiac hemodynamic parameter in C57 black mouse assessed as heart rate at 13.7 to 60.345 umol/kg, po after 3 hrs (reference value: 439 +/- 73 bpm). The format is functional.
Data set [2] has as its system Mus musculus. Put plainly: Antihypertensive activity in C57 black mouse assessed as mean blood pressure at 13.7 to 60.345 umol/kg, po after 6 hrs (reference value: 105.7 +/- 9.3 mmHg). The format is functional.
Data set [3] concerns Mus musculus. Put plainly: Antihypertensive activity in C57 black mouse assessed as diastolic blood pressure at 13.7 to 60.345 umol/kg, po after 6 hrs (reference value: 85.3 +/- 11.5 mmHg). The format is functional, Artery.
Data set [4] has as its system Mus musculus. Description: Antihypertensive activity in C57 black mouse assessed as systolic blood pressure at 13.7 to 60.345 umol/kg, po after 6 hrs (reference value: 126.2 +/- 7.2 mmHg). The format is functional, Artery.
For data set [5], the system named is Mus musculus. Put plainly: Effect on cardiac hemodynamic parameter in C57 black mouse assessed as heart rate at 13.7 to 60.345 umol/kg, po after 3 hrs (reference value: 448 +/- 72 bpm). Type of data set: functional.
The test system of data set [6] is Mus musculus. Description: Antihypertensive activity in C57 black mouse assessed as mean blood pressure at 13.7 to 60.345 umol/kg, po after 3 hrs (reference value: 97.5 +/- 8.7 mmHg). Type of data set: functional.
Data set [7] concerns Mus musculus. Description: Antihypertensive activity in C57 black mouse assessed as diastolic blood pressure at 13.7 to 60.345 umol/kg, po after 3 hrs (reference value: 77.2 +/- 11.3 mmHg). Type of data set: functional, Artery.
Data set [8] has as its system Mus musculus. Description: Antihypertensive activity in C57 black mouse assessed as systolic blood pressure at 13.7 to 60.345 umol/kg, po after 3 hrs (reference value: 118.3 +/- 6.1 mmHg). Type of data set: functional, Artery.
Data set [9] has as its system Mus musculus. Put plainly: Effect on cardiac hemodynamic parameter in C57 black mouse assessed as heart rate at 13.7 to 60.345 umol/kg, po after 1 hr (reference value: 449 +/- 40 bpm). Type of data set: functional.
The subject of data set [10] is Mus musculus. Description: Antihypertensive activity in C57 black mouse assessed as mean blood pressure at 13.7 to 60.345 umol/kg, po after 1 hr (reference value: 106 +/- 11 mmHg). The format is functional.
Data set [11] concerns Mus musculus. Put plainly: Antihypertensive activity in C57 black mouse assessed as diastolic blood pressure at 13.7 to 60.345 umol/kg, po after 1 hr (reference value: 85.5 +/- 12.6 mmHg). The format is functional, Artery.
Data set [12] deals with Mus musculus. Put plainly: Antihypertensive activity in C57 black mouse assessed as systolic blood pressure at 13.7 to 60.345 umol/kg, po after 1 hr (reference value: 126.5 +/- 9.4 mmHg). Type of data set: functional, Artery.
For data set [13], the system named is Heart. Put plainly: Ionotropic activity in C57BL/6 mouse heart assessed as coronary flow rate at 100 uM after 20 mins by hemodynamic analysis (reference value: 2.62 +/- 0.1 ml/min). The format is functional. In outline:
(§1)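 Isolated C57BL/6 mouse hearts perfused retrogradely (Langendorff) at constant pressure (90 cm H2O) with 95% O2/5% CO2-aerated Krebs-Henseleit buffer at 37 °C. After 20 min stabilization, hearts were perfused with compound at 10 or 100 µM for 20 min. Measured: heart rate, rates of contraction and relaxation, LVDP and coronary flow. Comparison to baseline; mean ± SEM, n = 4.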

For data set [14], the system named is Heart. Description: Ionotropic activity in C57BL/6 mouse heart assessed as increase in coronary flow rate at 10 uM after 20 mins by hemodynamic analysis relative to control. The format is functional. In outline:
as §1

For data set [15], the system named is Heart. Description: Ionotropic activity in C57BL/6 mouse heart assessed as heart rate at 100 uM after 20 mins by hemodynamic analysis (reference value: 342 +/- 11 bpm). The format is functional. The method in brief: as §1
Data set [16] deals with Heart. Put plainly: Ionotropic activity in C57BL/6 mouse heart assessed as decrease in heart rate at 10 uM after 20 mins by hemodynamic analysis relative to control. More on the design: scale not given: the % may be the effect or the level left. Type of data set: functional. In outline: as §1
Data set [17] deals with Heart. Put plainly: Ionotropic activity in C57BL/6 mouse heart assessed as rate of relaxation at 100 uM after 20 mins by hemodynamic analysis (reference value: -3318 +/- 161 cmH2O/ms). The format is functional. The method in brief: as §1
The test system of data set [18] is Heart. Description: Ionotropic activity in C57BL/6 mouse heart assessed as increase in rate of relaxation at 10 uM after 20 mins by hemodynamic analysis relative to control. Type of data set: functional. More on the design: scale not given: the % may be the effect or the level left. In outline: as §1
Data set [19] has as its system Heart. Put plainly: Ionotropic activity in C57BL/6 mouse heart assessed as rate of contraction at 100 uM after 20 mins by hemodynamic analysis (reference value: 4178 +/- 141 cmH2O/ms). The format is functional. The method in brief:
as §1

For data set [20], the system named is Heart. Description: Ionotropic activity in C57BL/6 mouse heart assessed as increase in rate of contraction at 10 uM after 20 mins by hemodynamic analysis relative to control. The format is functional. In outline:
as §1

Data set [21] has as its system Heart. Description: Positive ionotropic activity in C57BL/6 mouse heart assessed as left ventricular developing pressure at 100 uM after 20 mins by hemodynamic analysis (reference value: 169 +/- 2 cmH2O). Type of data set: functional. The method in brief: as §1
Data set [22] deals with Heart. Description: Positive ionotropic activity in C57BL/6 mouse heart assessed as increase in left ventricular developing pressure at 10 uM after 20 mins by hemodynamic analysis relative to control. The format is functional. In outline:
as §1

A short description of data set [23]: Induction of HNO release in phosphate buffer saline after 48 hrs by phosphine-trapping based LC-MS assay relative to control. The format is physicochemical. The method in brief: (§2)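 Test compound (20 µM final) was incubated in PBS pH 7.4 containing 7.5% DMSO with a phosphine HNO trap (1 mM final) and 4-hydroxybenzophenone internal standard (5.05 µM), in a sealed vial at 37 °C for 2 h or 48 h. The reaction was quenched with H2O2, dried, and redissolved in methanol. HNO-derived amide was quantified by ESI-negative LC-MS against a standard curve. % is of a theoretical 1 mol HNO/mol, mean of triplicates.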

Data set [24] in a line: Induction of HNO release in phosphate buffer saline after 2 hrs by phosphine-trapping based LC-MS assay relative to control. Type of data set: physicochemical. The method in brief:
as §2

A short description of data set [25]: Induction of nitric oxide release in phosphate buffer solution after 4 hrs by Griess method relative to control. Type of data set: physicochemical. The method in brief:
(§3)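 Test compound at 5.0 × 10^-2 mM in PBS pH 7.4 at 37 °C for 2 or 4 h. Nitrite formed from NO was quantified by the Griess reaction and expressed as % of a theoretical maximum of 2 mol NO/mol compound; mean of n = 3.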
(Nitrite, measured by Griess reagent, commonly stands in for NO production.)

The nature of data set [26]: Induction of nitric oxide release in phosphate buffer solution after 2 hrs by Griess method relative to control. The format is physicochemical. In outline: as §3
A short description of data set [27]: Ratio of IPA/No half life to compound half life in phosphate buffered saline at pH 7.4. The settings on record: buffer. The format is physicochemical.
Data set [28] can be described thus: Half life of the compound in phosphate buffered saline at 300 uM after 24 hrs at pH 7.4 by diazeniumdiolate chromophore-based UV-Vis spectrophotometric analysis. Type of data set: physicochemical. In outline:
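Compound at 300 µM final (added from 6 mM DMSO stock; 5% DMSO final) in pH 7.4 phosphate buffer, stirred at 37 °C for 0-24 h. Spectra scanned at 200-400 nm over time. Decay of the diazeniumdiolate absorbance at 259 nm was fitted as first order by linear regression of ln(At − A∞) versus time, and t1/2 = ln2/k.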

The nature of data set [29]: Induction of HNO release in phosphate buffer saline after 2 to 4 hrs by phosphine-trapping based LC-MS assay relative to control. Type of data set: physicochemical. In outline: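 HNO trapping assay. Test compound at 20 µM with phosphine trap at 1 mM and 4-hydroxybenzophenone internal standard at 5.05 µM, in PBS pH 7.4 containing 7.5% DMSO, sealed, 37 °C. Quenched with H2O2, then dried and redissolved in methanol. HNO-derived amide quantified by ESI-negative LC-MS against a standard curve (0.2-10 µg/mL). Result is % of 1 mol HNO/mol compound; mean of triplicates.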

Data set [30] is described as follows: Induction of nitric oxide release in phosphate buffer solution after 2 to 4 hrs by Griess method relative to control. The format is physicochemical. In outline:
as §3

The nature of data set [31]: Induction of nitric oxide release in phosphate buffer solution after 1.5 hrs by Griess method relative to control. Type of data set: physicochemical. The method in brief:
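Test compound at 5.0×10^-2 mM was incubated in phosphate buffer pH 7.4 at 37 °C for 1.5 h. NO was estimated indirectly as nitrite by the Griess reaction. % nitrite is based on a theoretical maximum of 2 mol NO/mol compound, mean of n = 3.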

As usually defined, the half-life is how long it takes for the measured level to halve. For `[Na+].[O-]/N=[N+](/[O-])N1C2CCC1c1ccccc12`, the Activity in the data set with Mus musculus [1] was determined as 466 bpm; in the data set with Mus musculus [2], 101.1 mmHg; in the data set on Mus musculus [3], 87.2 mmHg; in the data set with Mus musculus [4], 128.9 mmHg; in the data set with Mus musculus [5] it was 554 bpm; in the data set with Mus musculus [6], 85.8 mmHg. Besides, the Activity with Mus musculus [7] is 75.4 mmHg; in the data set on Mus musculus [8] it was 106.5 mmHg; in the data set with Mus musculus [9], 605 bpm; with Mus musculus [10] it was 82.3 mmHg; with Mus musculus [11], 70.6 mmHg; in the data set on Mus musculus [12] it was 105.5 mmHg. The Activity in the data set with Heart [13] was 3.92 mL/min; in the data set with Heart [14], 53%; in the data set on Heart [15], 307 bpm; with Heart [16] it was 22%; in the data set with Heart [17], -3945 cmH2O/ms; in the data set with Heart [18], 9%. The Activity came out at 5547 cmH2O/ms with Heart [19]; 30% in the data set with Heart [20]; 213 cmH2O with Heart [21]; 24% in the data set with Heart [22]; 20.2% in data set [23]; 22.3% in data set [24]. Moreover, the Activity in [25] came to 21.5%; in data set [26] it was 19%. In addition, the Ratio in data set [27] came out at 7.7. In data set [28], this molecule registered a half-life at 300 µM of 17.8 min.
Take `CN(c1ccc(C#N)cc1)N(O)N=O`: in data set [29], the Activity came out at 100%. For the same molecule, in data set [28], the half-life at 300 µM turned out to be 11 min.
Take `[Na+].[Na+].[O-][N+]([O-])=NO` [ANGELI'S SALT]: the Activity in data set [23] worked out at 85.7%; in data set [24] it was 85.9%; in data set [25] it was 20.8%; in [26], 21.3%.
On to `CN(N=O)c1ccc(C#N)cc1`, for which, in [30], the Activity is reported as 100%.
With `CC(C)N[N+]([O-])=N[O-].[Na+]`, the Activity in data set [23] came out at 5.1%; in [24], 5.4%; in [31], 62%.
